In ChEMBL document CHEMBL4406800, “Discovery of Potent Protease-Activated Receptor 4 Antagonists with in Vivo Antithrombotic Efficacy” (J Med Chem, 2019):

How the values were obtained:
[1] = Half life in rat at 2 mg/kg, po or 0.5 mg/kg, iv administered as infusion for 10 mins; assay type: ADME, organism-based; conditions: in vivo
[2] = Clearance in rat at 2 mg/kg, po or 0.5 mg/kg, iv administered as infusion for 10 mins; assay type: ADME, organism-based; conditions: in vivo
[3] = Half life in dog at 2 mg/kg, po or 0.5 mg/kg, iv administered as infusion for 10 mins; assay type: ADME, organism-based, Canis lupus familiaris; conditions: in vivo
Outline: (§1)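 Dog and monkey dosing: iv 0.5 mpk as a 10 min infusion in PEG400 at 0.8 ml/kg. po 2 mpk in 40/60 TPGS/PEG400 at 0.5 mL/kg.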

[4] = Half life in dog liver microsomes; assay type: ADME, Canis lupus familiaris, Microsome
[5] = target: T1, Proteinase-activated receptor 4 (Homo sapiens) (UniProt Q96RI0); assay: Displacement of [3H]BMS-986120 from His-tagged human PAR4 expressed in HEK293 cell membranes assessed as association rate constant
T1 sequence (whole entry): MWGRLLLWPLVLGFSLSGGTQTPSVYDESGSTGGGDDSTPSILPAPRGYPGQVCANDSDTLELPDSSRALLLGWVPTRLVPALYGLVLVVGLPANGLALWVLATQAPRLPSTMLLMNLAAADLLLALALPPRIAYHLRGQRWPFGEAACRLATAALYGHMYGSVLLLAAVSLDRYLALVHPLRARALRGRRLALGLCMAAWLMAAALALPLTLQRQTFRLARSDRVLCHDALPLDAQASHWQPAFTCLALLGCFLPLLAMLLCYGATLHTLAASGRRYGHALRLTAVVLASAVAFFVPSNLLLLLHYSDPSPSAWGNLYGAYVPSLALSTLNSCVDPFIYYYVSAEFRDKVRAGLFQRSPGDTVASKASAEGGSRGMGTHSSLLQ
Outline: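 HEK293 membranes expressing PAR4. Association kinetics measured; values are mean ± standard deviation, n = 3.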

[6] = Half life in monkey at 2 mg/kg, po or 0.5 mg/kg, iv administered as infusion for 10 mins; assay type: ADME, organism-based, Macaca mulatta; conditions: rhesus monkey, in vivo; outline: as §1
[7] = Half life in monkey liver microsomes; assay type: ADME, Macaca mulatta, Microsome; conditions: rhesus monkey
Cynomolgus monkey [8] = assay: Antithrombotic activity in cynomolgus monkey electrolytic carotid artery thrombosis assessed as reduction in thrombus weight at 0.4 mg/kg, po administered via gavage measured after 1.5 hrs relative to control; assay type: functional, Macaca fascicularis; set-up: scale not given: the % may be the effect or the level left
Outline: (§2)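 Monkeys retired from earlier studies after a washout of at least 4 weeks, randomized to vehicle (n=8) or 0.4, 2 or 10 mg/kg (n=7 each). Dosed by oral gavage in 40/60 w/w TPGS/PEG400 at 2 ml/kg. Anesthetized and surgically prepared 1.5 h post-dose. Thrombosis and bleeding time measured in the same animal.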

[9] = Protein binding in mouse plasma; assay type: ADME, cell-free; conditions: read-out: PPB (converted)
[10] = Protein binding in dog plasma; assay type: ADME, cell-free, Canis lupus familiaris; conditions: read-out: PPB
[11] = target: CYP450 (isoform not stated) (Homo sapiens, UniProt P04798+P05177+P05181+P08684+P10632+P10635+P11509+P11712+P13584+P20813+P20815+P20853+P24462+P24903+P33260+P33261+P51589+P78329+P98187+Q02928+Q08477+Q16678+Q16696+Q5TCH4+Q6VVX0+Q7Z449+Q8TAV3+Q96SQ9+Q9HB55); assay: Inhibition of CYP450 in human liver microsomes; assay type: ADME
[12] = Clearance in monkey at 2 mg/kg, po or 0.5 mg/kg, iv administered as infusion for 10 mins; assay type: ADME, organism-based, Macaca mulatta; conditions: rhesus monkey, in vivo; outline: as §1
[13] = Toxicity in cynomolgus monkey assessed as prolongation of kidney bleeding time at 10 mg/kg, po administered via gavage measured up to 20 mins; assay type: organism-based, Macaca fascicularis; conditions: in vivo
Outline: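 Oral gavage at 10 mg/kg or vehicle (40/60 w/w TPGS/PEG400, 2 ml/kg) to monkeys, anesthetized 1.5 h later. Bleeding time taken by renal cortex incision: time until bleeding stopped with no re-bleeding for 30 s, monitored up to 20 min, done in triplicate.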

[14] = Clearance in dog at 2 mg/kg, po or 0.5 mg/kg, iv administered as infusion for 10 mins; assay type: ADME, organism-based, Canis lupus familiaris; conditions: in vivo; outline: as §1
[15] = Protein binding in monkey plasma; assay type: ADME, cell-free, Macaca mulatta; conditions: rhesus monkey, read-out: PPB
hERG (KCNH2) = hERG (KCNH2) (Homo sapiens, UniProt Q12809); assay: Inhibition of human ERG at 10 uM by patch clamp method
hERG (KCNH2), sequence (Q12809 whole entry): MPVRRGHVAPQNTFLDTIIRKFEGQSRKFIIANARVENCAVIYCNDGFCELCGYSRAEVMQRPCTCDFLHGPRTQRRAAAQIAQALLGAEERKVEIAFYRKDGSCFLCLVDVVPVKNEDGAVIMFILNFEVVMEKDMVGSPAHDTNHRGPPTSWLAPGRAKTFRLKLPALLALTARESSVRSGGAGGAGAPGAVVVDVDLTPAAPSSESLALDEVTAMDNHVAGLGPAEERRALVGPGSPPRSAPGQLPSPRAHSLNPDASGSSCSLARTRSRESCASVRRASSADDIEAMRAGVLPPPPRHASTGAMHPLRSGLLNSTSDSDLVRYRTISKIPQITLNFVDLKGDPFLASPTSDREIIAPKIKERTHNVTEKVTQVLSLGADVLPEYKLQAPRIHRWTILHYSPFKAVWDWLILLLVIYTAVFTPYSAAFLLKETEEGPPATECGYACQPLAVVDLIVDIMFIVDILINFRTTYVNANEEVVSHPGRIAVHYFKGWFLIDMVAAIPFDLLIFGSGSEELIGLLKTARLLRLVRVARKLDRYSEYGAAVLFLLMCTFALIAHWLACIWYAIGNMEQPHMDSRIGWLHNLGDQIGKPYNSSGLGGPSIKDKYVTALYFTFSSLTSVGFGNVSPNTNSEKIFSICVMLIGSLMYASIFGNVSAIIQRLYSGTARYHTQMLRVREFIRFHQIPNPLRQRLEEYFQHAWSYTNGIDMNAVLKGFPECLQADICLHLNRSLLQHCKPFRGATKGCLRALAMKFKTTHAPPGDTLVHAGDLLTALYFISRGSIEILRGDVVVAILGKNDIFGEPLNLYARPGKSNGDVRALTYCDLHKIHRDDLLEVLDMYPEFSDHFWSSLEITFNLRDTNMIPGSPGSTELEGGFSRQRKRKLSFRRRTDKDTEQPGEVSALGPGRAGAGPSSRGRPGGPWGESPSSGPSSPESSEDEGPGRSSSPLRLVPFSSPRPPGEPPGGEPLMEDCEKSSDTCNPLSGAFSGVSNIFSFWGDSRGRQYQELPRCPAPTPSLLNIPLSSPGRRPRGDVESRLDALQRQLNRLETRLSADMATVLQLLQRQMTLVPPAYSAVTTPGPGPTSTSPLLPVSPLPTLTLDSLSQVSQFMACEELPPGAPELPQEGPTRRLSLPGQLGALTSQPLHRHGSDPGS

[16] = Oral bioavailability in dog at 2 mg/kg; assay type: ADME, organism-based, Canis lupus familiaris; conditions: in vivo; outline: as §1
[17] = Oral bioavailability in rat at 2 mg/kg; assay type: ADME, organism-based; conditions: in vivo
Outline: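 Rat dosing: iv 0.5 mpk as a 10 min infusion in 25/75 propylene glycol/PEG400 at 2 ml/kg. po 2 mpk in 5/5/90 EtOH/TPGS/PEG300 at 5 mL/kg.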

[18] = Stability in human liver microsomes assessed as parent compound remaining measured after 10 mins; assay type: ADME, Microsome; conditions: liver microsomes, read-out: Stability
[19] = target: T2, Proteinase-activated receptor 1 (Homo sapiens, UniProt P25116); assay: Antagonist activity at PAR1 in human platelet rich plasma assessed as inhibition of SFFLRR-induced platelet aggregation preincubated for 5 mins followed by SFFLRR addition
T2 sequence (P25116 whole entry): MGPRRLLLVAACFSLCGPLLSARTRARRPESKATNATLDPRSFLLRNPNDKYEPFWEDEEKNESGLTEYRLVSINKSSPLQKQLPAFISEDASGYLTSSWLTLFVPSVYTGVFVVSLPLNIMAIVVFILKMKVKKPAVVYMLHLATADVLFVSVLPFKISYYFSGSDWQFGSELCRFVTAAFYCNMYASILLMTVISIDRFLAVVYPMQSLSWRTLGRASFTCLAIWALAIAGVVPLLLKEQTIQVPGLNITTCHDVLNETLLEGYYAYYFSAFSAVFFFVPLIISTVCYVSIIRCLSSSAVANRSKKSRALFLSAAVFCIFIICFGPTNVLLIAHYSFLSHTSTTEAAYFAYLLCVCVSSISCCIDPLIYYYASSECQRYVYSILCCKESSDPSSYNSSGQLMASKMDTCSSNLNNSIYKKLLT

[20] = Oral bioavailability in monkey at 2 mg/kg; assay type: ADME, organism-based, Macaca mulatta; conditions: rhesus monkey, in vivo; outline: as §1
[21] = Protein binding in rat plasma; assay type: ADME, cell-free; conditions: read-out: PPB (converted)
[22] = Half life in mouse liver microsomes; assay type: ADME, Microsome
[23] = target: T3, Nuclear receptor subfamily 1 group I member 2 (Homo sapiens, UniProt O75469); assay: Activation of human PXR; assay type: ADME
T3 sequence (O75469 whole entry): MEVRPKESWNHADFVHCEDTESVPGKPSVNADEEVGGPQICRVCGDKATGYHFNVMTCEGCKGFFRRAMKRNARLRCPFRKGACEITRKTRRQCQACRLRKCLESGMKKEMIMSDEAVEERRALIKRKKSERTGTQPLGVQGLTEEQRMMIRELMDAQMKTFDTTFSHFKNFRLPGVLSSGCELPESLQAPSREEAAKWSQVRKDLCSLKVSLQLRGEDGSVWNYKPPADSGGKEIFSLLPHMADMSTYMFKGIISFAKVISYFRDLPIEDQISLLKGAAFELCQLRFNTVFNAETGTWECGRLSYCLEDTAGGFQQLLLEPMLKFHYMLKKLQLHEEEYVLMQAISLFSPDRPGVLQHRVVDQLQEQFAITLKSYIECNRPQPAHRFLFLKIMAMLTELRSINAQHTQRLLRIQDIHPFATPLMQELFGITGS

[24] = Stability in rat liver microsomes assessed as parent compound remaining measured after 10 mins; assay type: ADME, Microsome; conditions: read-out: Stability
Cynomolgus monkey [25] = assay: Antithrombotic activity in cynomolgus monkey electrolytic carotid artery thrombosis assessed as reduction in thrombus weight at 2 mg/kg, po administered via gavage measured after 1.5 hrs relative to control; assay type: functional, Macaca fascicularis; set-up: scale not given: the % may be the effect or the level left; outline: as §2
Cynomolgus monkey [26] = assay: Antithrombotic activity in cynomolgus monkey electrolytic carotid artery thrombosis assessed as reduction in thrombus weight administered via oral gavage measured after 1.5 hrs; assay type: functional, organism-based; conditions: Macaca fascicularis; outline: as §2
[27] = Protein binding in human plasma; assay type: ADME, cell-free; conditions: read-out: PPB (converted)
Cynomolgus monkey [28] = assay: Antithrombotic activity in cynomolgus monkey electrolytic carotid artery thrombosis assessed as reduction in thrombus weight at 10 mg/kg, po administered via gavage measured after 1.5 hrs relative to control; assay type: functional, Macaca fascicularis; set-up: scale not given: the % may be the effect or the level left; outline: as §2
[29] = target: T1, Proteinase-activated receptor 4 (Homo sapiens); assay: Displacement of [3H]BMS-986120 from His-tagged human PAR4 expressed in HEK293 cell membranes assessed as dissociation rate constant measured after 2 hrs

## COc1cc(OCc2cccc(OCc3ccccc3)c2)c2cc(-c3cn4nc(OC)sc4n3)oc2c1
[1]
  half-life: 6.9 h
[2]
  clearance: 10 mL/min/kg
[3]
  half-life: 7 h
[4]
  half-life: 1.67 h
[5]
  K: 66700 M⁻¹ s⁻¹
[6]
  half-life: 6.2 h
[7]
  half-life: 0.8 h
Cynomolgus monkey [8]
  Activity: 9%
[9]
  fraction unbound: 0.005
[10]
  fraction unbound: ≤ 0.002
[11]
  IC50: > 40 µM
[12]
  clearance: 5.2 mL/min/kg
[13]
  Activity: Non-Toxic
[14]
  clearance: 1.6 mL/min/kg
[15]
  fraction unbound: < 0.002
hERG (KCNH2)
  inhibition at 10 µM: ≤ 10%
[16]
  bioavailability: 26%
[17]
  bioavailability: 11%
[18]
  remaining at 10 min: 85%
[19]
  IC50: > 30 µM
[20]
  bioavailability: 11%
[21]
  fraction unbound: 0.002
[22]
  half-life: 2 h
[23]
  EC50: > 50 µM
[24]
  remaining at 10 min: 76%
Cynomolgus monkey [25]
  Activity: 38%
Cynomolgus monkey [26]
  Activity: Dose-dependent effect
[27]
  fraction unbound: 0.004
Cynomolgus monkey [28]
  Activity: 38%
[29]
  K: 0.013 min⁻¹
